Test results published in ChEMBL document CHEMBL1165950, “Design and synthesis of new potent anticancer pyrazoles with high FLT3 kinase inhibitory selectivity” (Bioorg Med Chem, 2010).

Assays:
Assay type in all cases: functional
MCF7 = test: Cytotoxicity against human MCF7 cells assessed as cell growth at 10 uM; details: read-out: Activity
Procedure, shortened: (§1)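 NCI-60 screen: cells grown in RPMI 1640 with 5% FBS and 2 mM L-glutamine, plated at 5000–40,000 cells/well according to doubling time, and preincubated 24 h at 37 °C, 5% CO2. The single 10 µM dose (DMSO stock) was added, then incubated 48 h. Cells were TCA-fixed and stained with 0.4% SRB, read at 515 nm, and growth % calculated against time-zero and control plates.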

MDA-MB-231 = test: Cytotoxicity against human MDA-MB-231 cells assessed as cell growth at 10 uM; details: read-out: Activity; procedure, shortened: as §1
[1] = Cytotoxicity against human Hs 578T cells assessed as cell growth at 10 uM; details: read-out: Activity
Procedure, shortened: (§2)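 Single-dose NCI-60 screen at 10 µM. Cells were grown in RPMI 1640 with 5% FBS and 2 mM L-glutamine, then treated for 48 h at 37 °C. Protein was measured by SRB staining with absorbance at 515 nm. Percentage growth was recorded, and inhibition percentage was calculated as 100 minus growth percentage.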

BT-549 = test: Cytotoxicity against human BT549 cells assessed as cell growth at 10 uM; details: read-out: Activity; procedure, shortened: as §2
T47D = test: Cytotoxicity against human T47D cells assessed as cell growth at 10 uM; details: read-out: Activity; procedure, shortened: as §1
MDA-MB-468 = test: Cytotoxicity against human MDA-MB-468 cells assessed as cell growth at 10 uM; details: read-out: Activity; procedure, shortened: as §1
[2] = Growth inhibition of human NCI60 cells at 10 uM after 48 hrs by sulforhodamine B assay relative to control; details: NCI60, 48 h, read-out: GI
Procedure, shortened: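 Single-dose NCI screen at 10 µM across the 60-line panel, 48 h exposure at 37 °C after a 24 h preincubation. Adherent cells were fixed with cold TCA and stained with 0.4% SRB, and absorbance was read at 515 nm. Inhibition % was taken as 100 minus growth %, and the mean across all lines was reported.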

CCRF-CEM = test: Cytotoxicity against human CCRF-CEM cells assessed as cell growth at 10 uM; details: read-out: Activity; procedure, shortened: as §2
HL-60(TB) = test: Cytotoxicity against human HL-60(TB) cells assessed as cell growth at 10 uM; details: read-out: Activity
Procedure, shortened: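 NCI 60-cell panel screen at a single concentration of 10 µM. Cells are grown in RPMI 1640 with 5% FBS and 2 mM L-glutamine and read by SRB protein staining at 515 nm. Percent growth is measured relative to time-zero and untreated controls; inhibition % is 100 minus growth %.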

K562 = test: Cytotoxicity against human K562 cells assessed as cell growth at 10 uM; details: read-out: Activity; procedure, shortened: as §2
MOLT-4 = test: Cytotoxicity against human MOLT4 cells assessed as cell growth at 10 uM; details: read-out: Activity; procedure, shortened: as §1
[3] = Cytotoxicity against human […] cells assessed as cell growth at 10 uM; details: read-out: Activity; procedure, shortened: as §1
SR = test: Cytotoxicity against human SR cells assessed as cell growth at 10 uM; details: read-out: Activity; procedure, shortened: as §1
A549 = test: Cytotoxicity against human A549 cells assessed as cell growth at 10 uM; details: read-out: Activity; procedure, shortened: as §2
EKVX = test: Cytotoxicity against human EKVX cells assessed as cell growth at 10 uM; details: read-out: Activity; procedure, shortened: as §2
HOP-62 = test: Cytotoxicity against human HOP62 cells assessed as cell growth at 10 uM; details: read-out: Activity; procedure, shortened: as §2
HOP-92 = test: Cytotoxicity against human HOP92 cells assessed as cell growth at 10 uM; details: read-out: Activity; procedure, shortened: as §2
NCI-H226 = test: Cytotoxicity against human NCI-H226 cells assessed as cell growth at 10 uM; details: read-out: Activity; procedure, shortened: as §1
NCI-H23 = test: Cytotoxicity against human NCI-H23 cells assessed as cell growth at 10 uM; details: read-out: Activity; procedure, shortened: as §1
NCI-H322M = test: Cytotoxicity against human NCI-H322M cells assessed as cell growth at 10 uM; details: read-out: Activity; procedure, shortened: as §1
NCI-H460 = test: Cytotoxicity against human NCI-H460 cells assessed as cell growth at 10 uM; details: read-out: Activity; procedure, shortened: as §1
NCI-H522 = test: Cytotoxicity against human NCI-H522 cells assessed as cell growth at 10 uM; details: read-out: Activity; procedure, shortened: as §1
COLO 205 = test: Cytotoxicity against human COLO205 cells assessed as cell growth at 10 uM; details: read-out: Activity; procedure, shortened: as §2
HCC 2998 = test: Cytotoxicity against human HCC2998 cells assessed as cell growth at 10 uM; details: read-out: Activity; procedure, shortened: as §2
HCT-116 = test: Cytotoxicity against human HCT116 cells assessed as cell growth at 10 uM; details: read-out: Activity; procedure, shortened: as §2
HCT-15 = test: Cytotoxicity against human HCT15 cells assessed as cell growth at 10 uM; details: read-out: Activity; procedure, shortened: as §2
HT-29 = test: Cytotoxicity against human HT-29 cells assessed as cell growth at 10 uM; details: read-out: Activity; procedure, shortened: as §2
KM12 = test: Cytotoxicity against human KM12 cells assessed as cell growth at 10 uM; details: read-out: Activity; procedure, shortened: as §1
SW-620 = test: Cytotoxicity against human SW620 cells assessed as cell growth at 10 uM; details: read-out: Activity; procedure, shortened: as §1
SF-268 = test: Cytotoxicity against human SF268 cells assessed as cell growth at 10 uM; details: read-out: Activity; procedure, shortened: as §1
SF-295 = test: Cytotoxicity against human SF295 cells assessed as cell growth at 10 uM; details: read-out: Activity; procedure, shortened: as §1

## Cc1cc(O)cc(-c2nn(CC#N)cc2-c2ccnc(-c3ccc(C#N)cc3)c2)c1
MCF7
  growth at 10 µM: 34.4%
MDA-MB-231
  growth at 10 µM: 67%
[1]
  growth at 10 µM: 103%
BT-549
  growth at 10 µM: 84.8%
T47D
  growth at 10 µM: 29.2%
MDA-MB-468
  growth at 10 µM: 33.7%
[2]
  inhibition of growth at 10 µM: 20.8%
CCRF-CEM
  growth at 10 µM: 81.2%
HL-60(TB)
  growth at 10 µM: 56.2%
K562
  growth at 10 µM: 70%
MOLT-4
  growth at 10 µM: 54.6%
[3]
  growth at 10 µM: 70.2%
SR
  growth at 10 µM: 88.5%
A549
  growth at 10 µM: 83.2%
EKVX
  growth at 10 µM: 79.1%
HOP-62
  growth at 10 µM: 85.4%
HOP-92
  growth at 10 µM: 72.3%
NCI-H226
  growth at 10 µM: 79.8%
NCI-H23
  growth at 10 µM: 72.7%
NCI-H322M
  growth at 10 µM: 97.4%
NCI-H460
  growth at 10 µM: 104%
NCI-H522
  growth at 10 µM: 60.7%
COLO 205
  growth at 10 µM: 66.1%
HCC 2998
  growth at 10 µM: 92%
HCT-116
  growth at 10 µM: 65.7%
HCT-15
  growth at 10 µM: 70.4%
HT-29
  growth at 10 µM: 66.3%
KM12
  growth at 10 µM: 95.6%
SW-620
  growth at 10 µM: 119%
SF-268
  growth at 10 µM: 102%
SF-295
  growth at 10 µM: 91.3%
